ChEMBL document CHEMBL2169855, “Carbamoyl pyridone HIV-1 integrase inhibitors. 1. Molecular design and establishment of an advanced two-metal binding pharmacophore” (J Med Chem, 2012)
One block for each compound: values may come before it.

Key:
[1] = target: Human immunodeficiency virus type 1 integrase (Human immunodeficiency virus 1, UniProt Q7ZJM1); experiment: Inhibition of HIV1 integrase strand transfer activity using pre-incubation and wash with Mg2+ cofactor by ELISA based microtiter plate integration assay
Sequence of Human immunodeficiency virus type 1 integrase (Q7ZJM1 whole entry): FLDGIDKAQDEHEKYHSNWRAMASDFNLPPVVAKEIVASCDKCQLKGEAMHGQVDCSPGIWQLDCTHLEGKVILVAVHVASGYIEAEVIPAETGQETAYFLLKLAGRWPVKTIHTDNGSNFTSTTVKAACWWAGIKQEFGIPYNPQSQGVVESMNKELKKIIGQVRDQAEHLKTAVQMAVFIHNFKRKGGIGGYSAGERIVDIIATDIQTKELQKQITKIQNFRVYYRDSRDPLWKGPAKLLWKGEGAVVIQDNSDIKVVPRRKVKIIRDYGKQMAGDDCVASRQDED
In short: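 Preformed IN–substrate DNA complex on microtiter plate, unbound IN washed out; compound preincubated with complex 30 min at 30 °C in 30 mM MOPS pH 7.2, 10 mM DTT, 5% glycerol, 100 μg/mL BSA; Mg2+ 15 mM throughout; strand transfer started with digoxigenin-labeled target DNA, products quantified by anti-Dig ELISA; mean ± sd of three independent experiments.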

[2] = test system: Human immunodeficiency virus 1; experiment: Inhibition of wild type HIV1 3B infected in human MT4 cells using cells pre-incubated with compound for 1 hr measured 4 days post viral infection by MTT assay; format: functional, organism-based; details: Human immunodeficiency virus 1, 3B
In short: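 MT-4 cells (2.5 × 10^4/well, RPMI 1640 + 10% FBS) exposed to compound dilutions 1 h, then infected with HIV-1 IIIB (MOI 0.001 or TCID50 4 to 10); after 4 days viability read by MTT absorbance at 560/690 nm; mean ± sd of three independent experiments.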

[3] = Cytotoxicity against human MT4 cells incubated for 4 days by MTT assay; format: cell-based
In short: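 Uninfected MT-4 cells, 2.5 × 10^4/well, cultured with graded compound concentrations for 4 days; growth inhibition measured by MTT absorbance at 560 and 690 nm.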

[4] = test system: Human immunodeficiency virus 1; experiment: Resistance index, ratio of IC50 for HIV1 3B containing integrase N155H mutant to IC50 for wild type HIV1 3B; format: functional
In short: (§1)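 Integrase mutations introduced into pNL432 molecular clone; plasmids transfected into 293T cells, supernatants harvested after 2 days and stored at −80 °C. Mutant and wild-type viruses tested in HeLa-CD4 cells carrying HIV-1 LTR-driven β-galactosidase reporter. Fold change is mutant IC50 over wild-type IC50.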

[5] = test system: Human immunodeficiency virus 1; experiment: Resistance index, ratio of IC50 for HIV1 3B containing integrase Y143R mutant to IC50 for wild type HIV1 3B; format: functional; in short: as §1
[6] = test system: Human immunodeficiency virus 1; experiment: Inhibition of wild type HIV1 3B infected in human MT4 cells using cells pre-incubated with compound for 1 hr measured 4 days post viral infection in presence of 20 mg/ml HSA by MTT assay; format: functional, organism-based; details: Human immunodeficiency virus 1, 3B
[7] = test system: Human immunodeficiency virus 1; experiment: Potency shift, ratio of IC50 for wild type HIV1 3B infected in human MT4 cells in presence of 20 mg/ml HSA to IC50 for wild type HIV1 3B infected in human MT4 cells in absence of HSA; format: functional
In short: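 MT-4 cells (2.5 × 10^4/well) preincubated 1 h with graded compound, then infected with HIV-1 IIIB (MOI 0.001 or TCID50 4 to 10), with or without human serum albumin 20 mg/mL; after 4 days viability read by MTT absorbance at 560/690 nm. Fold-shift = IC50 with HSA over IC50 without.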

[8] = Total clearance in fed rat at 1 mg/kg, iv measured up to 24 hrs; format: ADME, organism-based; design: dose 1 mg/kg, route intravenous; details: in vivo
In short: (§2)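 Intravenous 1 mg/kg, fed conditions; vehicle DMA/PEG/saline (1:4:5) for rats, 50 mM N-methylglucamine in 3% mannitol for dogs and monkeys; rat blood via jugular cannula; plasma collected up to 24 h, centrifuged 16000g 3 min, held at −20 °C; noncompartmental analysis.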

[9] = Terminal half life in fed rat at 1 mg/kg, iv measured up to 24 hrs; format: ADME, organism-based; design: dose 1 mg/kg, route intravenous; details: in vivo, read-out: beta t1/2 (converted); in short: as §2
[10] = AUC (0 to infinity) in fed rat at 5 mg/kg, po measured up to 24 hrs; format: ADME, organism-based; design: time infinity, dose 5 mg/kg, route oral; details: plasma
[11] = Half life in fed rat at 5 mg/kg, po measured up to 24 hrs; format: ADME, organism-based; design: dose 5 mg/kg, route oral; details: in vivo
[12] = Volume of distribution at steady state in fed rat at 1 mg/kg, iv measured up to 24 hrs; format: ADME, organism-based; design: dose 1 mg/kg, route intravenous; details: in vivo, read-out: Vdss; in short: as §2
[13] = Oral bioavailability in fed rat at 5 mg/kg measured up to 24 hrs; format: ADME, organism-based; details: in vivo
[14] = Plasma concentration in fed rat at 5 mg/kg, po measured at 24 hrs; format: ADME, organism-based; design: dose 5 mg/kg, route oral
[15] = Ratio of Plasma concentration in fed rat at 5 mg/kg, po measured at 24 hrs to IC50 for wild type HIV1 3B infected in human MT4 cells in presence of 20 mg/ml HSA
[16] = Total clearance in fed beagle dog at 1 mg/kg, iv measured up to 24 hrs; format: ADME, organism-based, Canis lupus familiaris; design: dose 1 mg/kg, route intravenous; details: in vivo; in short: as §2
[17] = Terminal half life in fed beagle dog at 1 mg/kg, iv measured up to 24 hrs; format: ADME, organism-based, Canis lupus familiaris; design: dose 1 mg/kg, route intravenous; details: in vivo, read-out: beta t1/2 (converted); in short: as §2
[18] = Volume of distribution at steady state in fed beagle dog at 1 mg/kg, iv measured up to 24 hrs; format: ADME, organism-based, Canis lupus familiaris; design: dose 1 mg/kg, route intravenous; details: in vivo, read-out: Vdss; in short: as §2
[19] = Oral bioavailability in fed beagle dog at 5 mg/kg measured up to 24 hrs; format: ADME, organism-based, Canis lupus familiaris; details: in vivo
[20] = Total clearance in fed cynomolgus monkey at 1 mg/kg, iv measured up to 24 hrs; format: ADME, organism-based, Macaca fascicularis; design: dose 1 mg/kg, route intravenous; details: in vivo; in short: as §2
[21] = Terminal half life in fed cynomolgus monkey at 1 mg/kg, iv measured up to 24 hrs; format: ADME, organism-based, Macaca fascicularis; design: dose 1 mg/kg, route intravenous; details: in vivo, read-out: beta t1/2 (converted); in short: as §2
[22] = Volume of distribution at steady state in fed cynomolgus monkey at 1 mg/kg, iv measured up to 24 hrs; format: ADME, organism-based, Macaca fascicularis; design: dose 1 mg/kg, route intravenous; details: in vivo, read-out: Vdss; in short: as §2
[23] = Oral bioavailability in fed cynomolgus monkey at 5 mg/kg measured up to 24 hrs; format: ADME, organism-based, Macaca fascicularis; details: in vivo
[24] = Ratio of Plasma concentration in fed beagle dog at 5 mg/kg, po measured at 24 hrs to IC50 for wild type HIV1 3B infected in human MT4 cells in presence of 20 mg/ml HSA
[25] = Ratio of Plasma concentration in fed cynomolgus monkey at 5 mg/kg, po measured at 24 hrs to IC50 for wild type HIV1 3B infected in human MT4 cells in presence of 20 mg/ml HSA
[26] = Inhibition of CYP450; format: ADME
[27] = test system: Human immunodeficiency virus 1; experiment: Resistance index, ratio of IC50 for HIV1 3B containing integrase Q148K mutant to IC50 for wild type HIV1 3B

SMILES: COCCNC(=O)c1[nH]cc(C(=O)NCc2ccc(F)cc2)c(=O)c1O
IC50 [1]: 130 nM
IC50 [2]: 110 nM
CC50 at 96 h [3]: 16000 nM

SMILES: NC(=O)c1[nH]cc(C(=O)NCc2ccc(F)cc2)c(=O)c1O
IC50 [1]: 380 nM
IC50 [2]: 5500 nM
CC50 at 96 h [3]: 40000 nM

SMILES: COC(=O)c1[nH]cc(C(=O)NCc2ccc(F)cc2)c(=O)c1O
IC50 [1]: 18 nM
IC50 [2]: 10 nM
CC50 at 96 h [3]: 19000 nM
Ratio IC50 [4]: 21
Ratio IC50 [5]: 1.5
IC50 [6]: 120 nM
Ratio IC50 [7]: 12
clearance [8]: 1.2 mL/min/kg
half-life [9]: 4.7 h
AUC(0-inf) [10]: 41200 ng·h/mL
half-life [11]: 4.2 h
Vd [12]: 0.2 L/kg
bioavailability [13]: 53%
concentration at 24 h [14]: 130 ng/mL
Ratio [15]: 3.4
clearance [16]: 0.84 mL/min/kg
half-life [17]: 3.8 h
Vd [18]: 0.14 L/kg
bioavailability [19]: 46%
clearance [20]: 2.4 mL/min/kg
half-life [21]: 5.3 h
Vd [22]: 0.3 L/kg
bioavailability [23]: 22%
Ratio [24]: 6
Ratio [25]: 1.6
inhibition (INH) [26]: Not Active
Ratio IC50 [27]: 200

SMILES: Cc1nnc(C(=O)NC(C)(C)c2nc(C(=O)NCc3ccc(F)cc3)c(O)c(=O)n2C)o1 [RALTEGRAVIR]
IC50 [2]: 6.2 nM
IC50 [6]: 29 nM

SMILES: COc1cc2c(cc1Cc1cccc(Cl)c1F)c(=O)c(C(=O)O)cn2[C@H](CO)C(C)C [ELVITEGRAVIR]
IC50 [2]: 1.3 nM
IC50 [6]: 29 nM

SMILES: O=C(NCCO)c1[nH]cc(C(=O)NCc2ccc(F)cc2)c(=O)c1O
IC50 [1]: 300 nM
IC50 [2]: 5500 nM
CC50 at 96 h [3]: > 200000 nM

Now from value to compound, other results behind:

IC50 [1]: 540 nM
SMILES: CN(C)C(=O)c1[nH]cc(C(=O)NCc2ccc(F)cc2)c(=O)c1O
IC50 [2]: 1600 nM
CC50 at 96 h [3]: 5100 nM

IC50 [1]: 1300 nM
SMILES: CNC(=O)c1[nH]cc(C(=O)NCc2ccc(F)cc2)c(=O)c1O
IC50 [2]: 120 nM
CC50 at 96 h [3]: 8500 nM

IC50 [1]: 10 nM
SMILES: O=C(O)c1[nH]cc(C(=O)NCc2ccc(F)cc2)c(=O)c1O
IC50 [2]: 1400 nM
CC50 at 96 h [3]: > 200000 nM
